Experimental data taken from article PMC3464052 (Journal of medicinal chemistry, 2012).
Where two headings read alike, the source gives them in different places.

Columns and labels:
human α4β2-nAChRs [1] = molecular target: T1, human α4β2-nAChRs (Homo sapiens, UniProt P17787+P43681); conditions: cited from earlier work
mice [2] = experiment: SmartCube automated behavioral signature; assay type: in vivo, mouse; conditions: i.p., 15 min before testing
[3] = 1 h incubation, starting concentration 1 μM; ref [16]; cited from earlier work
Ct-AChBP = Ct-AChBP (Capitella teleta, UniProt I6L8L2); experiment: biochemical; assay type: binding
mice [4] = experiment: Mouse forced swim test; assay type: in vivo
human α4β2-nAChRs [5] = molecular target: T1, human α4β2-nAChRs; experiment: 86Rb+ ion flux assay, SH-EP1 cells; assay type: cell-based; conditions: mixture of HS and LS α4β2-nAChRs
Summary of the method: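 Human α4β2-nAChRs stably expressed in SH-EP1 cells, as a mixture of high- and low-sensitivity forms. Agonist responses are expressed relative to a maximally efficacious concentration of the full agonist carbamylcholine. Inactivation of function is measured after a 10 min pre-exposure to test compound. Concentration-response curves are fitted by semi-logarithmic nonlinear regression.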

α4β2-nAChR = α4β2-nAChR (Rattus norvegicus, UniProt P09483+P12390); experiment: [3H]epibatidine binding competition, heterologously expressed α4β2-nAChR; conditions: from Ki values
[6] = Liver microsome stability, human; assay type: in vitro ADME; conditions: human liver microsomes, 1 h, 2 μM
[7] = Liver microsome stability, dog; assay type: in vitro ADME; conditions: dog liver microsomes, 1 h, 2 μM
[8] = Liver microsome stability, mouse; assay type: in vitro ADME; conditions: mouse liver microsomes, 1 h, 2 μM
[9] = Liver microsome stability, rat; assay type: in vitro ADME; conditions: rat liver microsomes, 1 h, 2 μM
[10] = intraperitoneally, 3 or 10 mg/kg

CN1CCC[C@H]1c1cccnc1 [compound 1, nicotine, reference compound]
Agonism Hill slope (human α4β2-nAChRs [1]): 1.0±0.1 | Inactivation Hill Slope (human α4β2-nAChRs [1]): −0.8±0.09

OCC[C@H]1C[C@@H]1c1cncc(OC[C@@H]2CCN2)c1 [compound 5]
Agonism Efficacy at HS (human α4β2-nAChRs [1]; HS α4β2-nAChR, extrapolated using sazetidine-A as full agonist, ref [16]): 92±6% | Inactivation Efficacy (human α4β2-nAChRs [1]; mixture of HS and LS, ref [16]): 62±1% | Agonism Hill slope (human α4β2-nAChRs [1]; ref [16]): 1.0±0.4 | Inactivation Hill Slope (human α4β2-nAChRs [1]; ref [16]): −1.4±0.2 | SmartCube behavioral signature (mice [2]): signature of activity suggesting potential antidepressant-like effect

CNC(=O)OCC[C@H]1C[C@@H]1c1cncc(OC[C@@H]2CCN2)c1 [compound 6]
tested compound remained unchanged [3]: 98% | SmartCube behavioral signature (mice [2]): signature of activity suggesting potential antidepressant-like effect | Ki (Ct-AChBP): 22 ± 3 nM

CC[C@H]1C[C@@H]1c1cncc(OC[C@@H]2CCN2)c1.O=C(O)C(F)(F)F [compound 10, 3-[(2(S)-Azetidinyl)methoxy]-5-((1S,2S)-2-ethylcyclopropyl)pyridine Trifluoroacetate]
effect in the forced swim test (mice [4]; [10]): no significant effect | SmartCube behavioral signature (mice [2]): signature of activity suggesting potential antidepressant-like effect | Agonism Hill slope (human α4β2-nAChRs [5]): 1.1±0.2 | Inactivation Hill Slope (human α4β2-nAChRs [5]): −1.1±0.3

FCC[C@H]1C[C@@H]1c1cncc(OC[C@@H]2CCN2)c1.O=C(O)C(F)(F)F [compound 12, 3-[(2(S)-Azetidinyl)methoxy]-5-[(1S,2R)-2-(2-fluoroethyl)cyclopropyl]pyridine Trifluoroacetate]
selectivity for α4β2- over α3β4-nAChRs (α4β2-nAChR): greater than 16000 fold | effect in the forced swim test (mice [4]; intraperitoneally or orally): antidepressant-like effect | minimal dose with significant reduction in immobility (mice [4]; intraperitoneally or orally): 3 mg/kg | SmartCube behavioral signature (mice [2]): signature of activity suggesting potential antidepressant-like effect | compound remained unchanged [6]: no less than 98% | compound remained unchanged [7]: no less than 98% | compound remained unchanged [8]: no less than 98% | compound remained unchanged [9]: no less than 98% | Agonism Hill slope (human α4β2-nAChRs [5]): 1.3±0.5 | Inactivation Hill Slope (human α4β2-nAChRs [5]): −1.2±0.4

FC(F)C[C@H]1C[C@@H]1c1cncc(OC[C@@H]2CCN2)c1.O=C(O)C(F)(F)F [compound 13, 3-[(2(S)-Azetidinyl)methoxy]-5-[(1S,2R)-2-(2,2-difluoroethyl)cyclopropyl]pyridine Trifluoroacetate]
selectivity for α4β2- over α3β4-nAChRs (α4β2-nAChR): greater than 16000 fold | effect in the forced swim test (mice [4]; [10]): no significant effect | SmartCube behavioral signature (mice [2]): signature of activity suggesting potential antidepressant-like effect | Agonism Hill slope (human α4β2-nAChRs [5]): 1.4±0.4 | Inactivation Hill Slope (human α4β2-nAChRs [5]): −1.1±0.3

CN[C@H]1CC[C@@H](c2ccc(Cl)c(Cl)c2)c2ccccc21 [sertraline, reference compound]
effect on immobility in the forced swim test (mice [4]; positive control, 20 mg/kg): expected decrease in immobility
